In the library only some 3.7% were active in any assay of this set; here they are far more common.
Kir21 inh – Kir2.1 (mouse) channel inhibition; HEK293-Kir2.1, FluxOR thallium flux fluorescence; stronger effect = lower value; B-score at 10 µM; actives 0.85% (n = 310,000); AID 1672;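 active means fluorescence ratio B-score at or below minus 3 SD of library scores, with starting-brightness B-score within 2 SD, cut at about -4.2 in these data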;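 further: channel flux triggered by added potassium and thallium sulfate stimulus; B-score of peak minus minimum fluorescence over baseline after thallium stimulus; more negative B-score means stronger Kir2.1 block with less thallium influx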
KCNQ1 act – human KCNQ1 channel potentiation or activation. CHO-K1 KCNQ1, thallium flux FluxOR fluorescence; stronger effect = higher value. B-score at 10 µM. actives 0.35% (n = 310,000);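 active means fluorescence ratio B-score, a plate-corrected score, at least three library SD, with initial intensity B-score within 5 SD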
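Assay system: CHO-K1 cells stably expressing KCNQ1. Medium: assay buffer for compound exposure, DMSO matched across wells. Timing: 37 °C overnight plating, 90-min dark dye load, 20-min compound pretreatment. Signal: kinetic FluxOR fluorescence, 10 s baseline plus 110 s post-stimulus.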
KCNK3 inh – human KCNK3 channel inhibition, primary screen | CHO-KCNK3 thallium flux, FluxOR fluorescence; stronger effect = lower value | B-score at 10 µM | actives 0.84% (n = 340,000);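 active means B-score under library mean minus 4 SD, starting fluorescence ratio at most library mean plus 5 SD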;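 further: more negative B-score means stronger inhibition of thallium flux through KCNK3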
Target sequence (O14649 whole entry, looked up): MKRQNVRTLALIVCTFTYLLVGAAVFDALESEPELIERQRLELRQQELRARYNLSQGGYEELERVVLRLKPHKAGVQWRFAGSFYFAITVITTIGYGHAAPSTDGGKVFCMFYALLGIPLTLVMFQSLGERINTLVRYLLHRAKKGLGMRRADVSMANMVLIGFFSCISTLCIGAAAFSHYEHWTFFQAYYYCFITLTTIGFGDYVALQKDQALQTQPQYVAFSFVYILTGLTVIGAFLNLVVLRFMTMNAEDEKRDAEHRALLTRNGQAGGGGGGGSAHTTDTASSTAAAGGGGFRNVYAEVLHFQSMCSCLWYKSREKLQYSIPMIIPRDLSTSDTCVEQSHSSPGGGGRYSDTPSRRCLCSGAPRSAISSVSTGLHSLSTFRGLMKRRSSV
KCNQ1 block – inhibitors of human KCNQ1 potassium channel | P51787 | CHO-K1 KCNQ1, FluxOR thallium flux fluorescence; stronger effect = higher value | B-score at 10 µM | actives 1.3% (n = 310,000) | AID 2642;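 active means compounds whose thallium flux B-score, printed positive for inhibition, exceeds three library SD while starting fluorescence stays within three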;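 further: channel opened by potassium depolarization with thallium stimulus after 20 min compound exposure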
hERG protect – compounds protecting human hERG from proarrhythmic drug block. Q12809. CHO-hERG, FluxOR thallium flux, dofetilide IC70 present. activation (rescue from dofetilide block), less the hit threshold, % at 10 µM. actives 0.51% (n = 310,000). AID 1511;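 active means activation above the mean of controls blocked by dofetilide plus 5 SD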;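 further: thallium influx through hERG after potassium depolarization seen as dye fluorescence rise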
KCNK9 block – blocks the human KCNK9 two-pore domain potassium channel; HEK293 KCNK9, FluxOR thallium flux fluorescence; stronger effect = lower value; actives 1.2% (n = 310,000); B-score at 10 µM; Q9NPC2;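 active means ratio B-score over 3 SD below the library mean, with starting fluorescence within 5 SD of its mean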;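 further: negative B-score means less thallium flux so channel inhibition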
KCNK9 block conf – confirmation of human KCNK9 potassium channel inhibitors | shares compounds with KCNK9 block | inhibition, % at 10 µM | actives 43% (n = 4,900) | HEK293 KCNK9 cells, FluxOR thallium flux fluorescence;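 active means thallium signal inhibited by more than 5 SD of the compound-free buffer control wells, on both duplicate plates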;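 further: 0% = assay buffer control wells without compound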
Kir21 sel – selectivity of KCNK9 modulators against mouse Kir2.1. Kir2.1 cells, FluxOR thallium flux fluorescence. shares compounds with KCNK9 block. inhibition, % at 10 µM. actives 4% (n = 4,900);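 active means thallium signal drop more than 5 SD beyond the mean of the no-compound control wells, seen in both duplicate plates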;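 further: signal is fluorescence rise after thallium addition divided by baseline fluorescence; plate controls were assay buffer only for no effect and full block by chlorpromazine control for full effect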
KCNK9 uninduced – second counter-screen for KCNK9 modulators: effect in non-induced cells; shares compounds with KCNK9 block; non-induced KCNK9-HEK293, FluxOR thallium flux; inhibition, % at 10 µM; actives 40% (n = 4,900); AID 492997;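 active means thallium signal drop beyond 5 SD of the untreated control mean, on both duplicate plates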;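 further: plate controls were buffer only IC0 wells for no effect and SID17386958 at its maximal inhibitory level for full effect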
* marks the source's active call; other numbers are inactive results; i = inactive; . = no result shown.

SMILES	Kir21 inh	KCNQ1 act	KCNK3 inh	KCNQ1 block	hERG protect	KCNK9 block	KCNK9 block conf	Kir21 sel	KCNK9 uninduced
Cc1[nH]n(C2=NCCS2)c(=O)c1N=Nc1ccccc1	-0.12	i	i	i	-15.9	-11.5*	i	i	31.5%*
COc1cccc(CNC(=O)C2CCN(S(=O)(=O)c3cccc4nonc34)CC2)c1	0.1	i	i	i	-5.2	i	.	.	.
O=C(NCCN1C(=O)S/C(=C\c2ccc(OC(F)F)cc2)C1=O)C1=COCCO1	0.12	i	i	i	-8.6	i	i	i	i
COCn1c(-c2ccc(OC)cc2)nc2ccccc21	0.04	i	i	i	-2.7	i	.	.	.
C=CCNC(=O)NC(=O)COC(=O)/C(C#N)=C/c1cc(C)n(CCC(C)C)c1C	-0.11	i	i	i	-4.8	i	.	.	.
Cc1cccnc1NC(=O)CCNC(=O)c1ccc(Cl)cc1	1.02	i	i	i	-10.6	i	.	.	.
CC1CN(CCOCCOc2ccccc2-c2ccccc2)CC(C)O1 (stereo not drawn)	-3.08	i	i	i	-7.7	i	.	.	.
CCNC(=O)C(=O)Nc1ccc2c(c1)N(S(=O)(=O)c1cccs1)CCC2	0.52	i	i	i	-15.3	i	.	.	.
CN(c1ccc([N+](=O)[O-])cc1C(=O)Nc1ccccc1)C1CCCCC1	-1.15	i	i	i	-12.9	-12.5*	30.0%*	i	42.0%*
Cc1ccc(C(=O)NCCSc2ccc(Cl)cc2)cc1[N+](=O)[O-]	-3.48	i	i	i	-23.4	i	i	i	i
COc1cc(C(Nc2ccccn2)c2ccc3ccc(C)nc3c2O)cc(OC)c1O (stereo not drawn)	-0.01	i	i	i	-23.9	i	.	.	.
O=c1[nH]c(NNC(=S)NC2CCCCC2)nc2c1C1(CCCC1)Cc1ccccc1-2	-0.92	i	i	6*	-14.1	i	i	i	i
CC(C)Cn1cnc2c(c(-c3ccccc3)c(-c3ccccc3)n2Cc2ccco2)c1=N	-9.72*	i	i	9*	-20.4	-9.85*	67.5%*	56.5%*	28.5%*
COc1ccc2c(c1)C1=NN(/C(C)=C/C(C)=O)C(c3cccc(F)c3)C1CC2 (stereo not drawn)	-1.73	i	i	i	-16.2	-11.6*	44.0%*	i	33.0%*
Cc1cc(C)c(C(=O)COC(=O)c2c(C)noc2C)cc1C	.	.	i	.	.	.	.	.	.
CCOc1ccc(CN(C)C(=O)c2cc(S(=O)(=O)N3CCCC3)ccc2C)cc1	.	.	i	.	.	.	.	.	.
c1ccc(SCCN2CCN(c3ccccc3)CC2)cc1	0.53	i	i	i	-7.7	i	i	i	i
CN(C[C@H](Cc1ccccc1)N(C[C@@H](Cc1cccc2ccccc12)N(CCc1ccccc1)N=O)N=O)N=O	1.26	i	i	i	-5.2	-8.45*	i	i	38.5%*
O=CN/C=C/c1cc(O)ccc1O	.	.	i	.	.	.	.	.	.
O=C(C1=C[C@H](c2ccc(C(F)(F)F)cc2)C[C@H](OCCCCO)O1)N1CCN(Cc2ccccc2)CC1	-0.44	i	i	i	-10.5	i	i	i	i
CC(C)c1nc(SCC(=O)Nc2cccc3ccccc23)n[nH]1	.	.	i	.	.	.	.	.	.
CCOC(=O)c1ccccc1N/C=C/C(=O)c1cccs1	0	i	i	i	-4.3	-9.78*	50.0%*	i	39.0%*
Nc1cc(Cl)ccc1C(=O)OCC(=O)NC1CCCCCCC1	.	.	i	.	.	.	.	.	.
CN(c1ccccc1)S(=O)(=O)c1ccc(NC(=O)c2ccccc2)cc1	-0.78	i	i	i	-10.2	i	.	.	.
Cc1nn(-c2ccccc2)c(Cl)c1/C=N/NC(=O)c1ccco1	-0.33	i	i	i	-3.9	-8.65*	49.5%*	i	27.5%*
